{"source": "ChEMBL document CHEMBL1132576", "about": "“Tetrahydrobenzindoles: selective antagonists of the 5-HT7 receptor” (J Med Chem, 1999)", "key": {"[1]": {"molecular_target": "5-hydroxytryptamine receptor 7 (Homo sapiens, UniProt P34969)", "sequence (P34969 whole entry)": "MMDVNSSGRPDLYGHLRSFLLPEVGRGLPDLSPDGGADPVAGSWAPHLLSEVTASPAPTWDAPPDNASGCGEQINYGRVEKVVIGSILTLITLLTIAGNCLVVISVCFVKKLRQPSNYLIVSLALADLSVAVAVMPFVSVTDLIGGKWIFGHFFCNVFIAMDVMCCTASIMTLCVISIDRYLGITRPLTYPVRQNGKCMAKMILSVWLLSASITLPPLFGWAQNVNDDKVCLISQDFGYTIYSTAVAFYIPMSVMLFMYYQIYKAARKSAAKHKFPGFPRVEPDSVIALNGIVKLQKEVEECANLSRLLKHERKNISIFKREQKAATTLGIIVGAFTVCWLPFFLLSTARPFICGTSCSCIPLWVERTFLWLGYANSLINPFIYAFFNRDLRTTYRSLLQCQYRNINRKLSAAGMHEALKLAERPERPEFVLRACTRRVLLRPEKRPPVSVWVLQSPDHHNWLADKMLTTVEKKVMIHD", "assay": "Compound was evaluated for its ability to displace [3H]5-CT binding from cloned human 5-hydroxytryptamine 7 receptor expressed in COS-7 cells.", "assay_type": "cell-based", "method_in_brief": "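Radioligand displacement of [³H]5-CT from cloned human 5-HT7 receptor expressed in COS-7 cells. Values reported as pKi, each the mean of at least two determinations, each within 0.2 log unit of the mean.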"}, "[2]": {"molecular_target": "Serotonin 2 (5-HT2) receptor (Rattus norvegicus, UniProt P30994+P08909+P14842)", "assay": "Compound was evaluated for its ability to displace [3H]ketanserin binding from […] rat cerebral cortex membranes 5-hydroxytryptamine 2 receptor", "assay_type": "tissue-based", "method_in_brief": "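Displacement of [³H]ketanserin from 5-HT2 sites in rat cerebral cortex membranes. Values reported as pKi, each the mean of at least two determinations, each within 0.2 log unit of the mean.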"}, "[3]": {"molecular_target": "5-hydroxytryptamine receptor 4 (Cavia porcellus, UniProt O70528)", "sequence (O70528 whole entry)": "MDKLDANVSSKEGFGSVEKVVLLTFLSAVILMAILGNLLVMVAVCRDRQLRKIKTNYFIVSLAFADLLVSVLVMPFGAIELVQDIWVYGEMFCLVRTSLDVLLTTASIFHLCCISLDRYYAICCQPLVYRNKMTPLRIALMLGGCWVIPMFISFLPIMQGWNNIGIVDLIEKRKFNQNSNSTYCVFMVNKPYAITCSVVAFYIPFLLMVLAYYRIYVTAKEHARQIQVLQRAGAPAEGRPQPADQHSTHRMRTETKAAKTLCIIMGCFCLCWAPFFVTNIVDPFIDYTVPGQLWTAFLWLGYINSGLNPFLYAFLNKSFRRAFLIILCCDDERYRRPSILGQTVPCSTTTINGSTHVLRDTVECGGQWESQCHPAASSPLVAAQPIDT", "assay": "Compound was evaluated for its ability to displace [3H]GR-113808 binding from 5-hydroxytryptamine 4 receptor in guinea pig striatum.", "method_in_brief": "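Competition binding in guinea-pig striatum using [3H]GR-113808 at 5-HT4 sites. pKi is the mean of at least two determinations, each within 0.2 log unit of the mean.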"}, "D(2) dopamine receptor": {"molecular_target": "D(2) dopamine receptor (Rattus norvegicus, UniProt P61169)", "sequence (P61169 whole entry)": "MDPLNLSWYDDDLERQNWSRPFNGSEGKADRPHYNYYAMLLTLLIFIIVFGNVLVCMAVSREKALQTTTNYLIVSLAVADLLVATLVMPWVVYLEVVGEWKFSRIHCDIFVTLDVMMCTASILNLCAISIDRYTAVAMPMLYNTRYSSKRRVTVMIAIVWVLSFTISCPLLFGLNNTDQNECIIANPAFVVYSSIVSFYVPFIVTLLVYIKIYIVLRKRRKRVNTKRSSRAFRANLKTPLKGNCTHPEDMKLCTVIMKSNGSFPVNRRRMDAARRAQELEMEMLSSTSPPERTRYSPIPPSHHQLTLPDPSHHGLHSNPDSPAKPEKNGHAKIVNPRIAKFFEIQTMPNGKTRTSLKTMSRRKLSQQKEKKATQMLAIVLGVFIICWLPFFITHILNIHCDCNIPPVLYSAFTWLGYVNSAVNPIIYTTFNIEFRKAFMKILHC", "assay": "Compound was evaluated for its ability to displace [3H]spiperone binding from Dopamine receptor D2 in rat striatum.", "method_in_brief": "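Dopamine D2 binding was run in rat striatum with [3H]spiperone as radioligand. Values are pKi, mean of at least two determinations, each within 0.2 log unit of the mean.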"}, "[4]": {"molecular_target": "5-hydroxytryptamine receptor 6 (Homo sapiens, UniProt P50406)", "sequence (P50406 whole entry)": "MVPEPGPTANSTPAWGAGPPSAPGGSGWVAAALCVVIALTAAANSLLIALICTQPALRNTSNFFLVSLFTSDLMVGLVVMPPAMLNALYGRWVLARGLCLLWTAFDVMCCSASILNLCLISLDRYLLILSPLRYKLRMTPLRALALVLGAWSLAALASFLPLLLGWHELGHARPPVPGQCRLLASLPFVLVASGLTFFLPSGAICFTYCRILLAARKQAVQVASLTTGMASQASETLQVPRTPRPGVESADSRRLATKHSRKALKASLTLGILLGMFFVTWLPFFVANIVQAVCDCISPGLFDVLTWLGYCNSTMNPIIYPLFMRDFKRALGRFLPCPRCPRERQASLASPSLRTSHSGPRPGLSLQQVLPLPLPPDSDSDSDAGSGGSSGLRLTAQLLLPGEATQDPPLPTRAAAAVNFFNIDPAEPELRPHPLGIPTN", "assay": "Compound was evaluated for its ability to displace [3H]LSD binding from human recombinant 5-hydroxytryptamine 6 receptor", "method_in_brief": "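Displacement of [3H]LSD from human recombinant 5-HT6 receptor expressed in mammalian cells. pKi is the mean of at least two determinations, each lying within 0.2 log unit of the mean.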"}, "[5]": {"molecular_target": "T1, 5-hydroxytryptamine receptor 1A (Homo sapiens, UniProt P08908)", "T1 sequence (P08908 whole entry)": "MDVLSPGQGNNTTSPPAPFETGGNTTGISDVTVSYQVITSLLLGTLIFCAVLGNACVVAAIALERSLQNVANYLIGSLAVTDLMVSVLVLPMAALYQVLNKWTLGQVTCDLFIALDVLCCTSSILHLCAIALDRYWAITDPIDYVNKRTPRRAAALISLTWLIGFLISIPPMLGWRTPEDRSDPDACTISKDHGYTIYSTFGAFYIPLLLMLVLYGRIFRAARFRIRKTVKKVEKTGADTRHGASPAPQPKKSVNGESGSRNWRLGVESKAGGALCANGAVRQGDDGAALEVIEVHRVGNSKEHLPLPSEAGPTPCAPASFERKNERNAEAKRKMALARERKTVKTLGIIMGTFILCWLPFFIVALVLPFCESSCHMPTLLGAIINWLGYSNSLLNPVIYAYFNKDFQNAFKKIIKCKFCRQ", "assay": "Compound was evaluated for its ability to displace [3H]8-OH-DPAT binding from human 5-hydroxytryptamine 1A receptor in mammalian cells", "assay_type": "cell-based", "method_in_brief": "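Radioligand displacement at human recombinant 5-HT1A receptor expressed in mammalian cells, labelled with [3H]8-OH-DPAT. Affinity reported as pKi, mean of at least two determinations, each within 0.2 log unit of the mean.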"}}, "data": [{"smiles": "O=C1Nc2cccc3c2C1(CCCCN1CCN(C2CCCCC2)CC1)CCC3", "note": "(stereo not given)", "values": [{"measurement": "Ki", "setting": "[1]", "result": "> 1000", "unit": "nM"}, {"measurement": "Log Ki", "setting": "[2]", "result": "> -6"}]}, {"smiles": "O=C1Nc2cccc3c2C1(CCCN1CCN(c2ccccc2)CC1)CCC3", "note": "(stereo not given)", "values": [{"measurement": "Ki", "setting": "[1]", "result": 5.25, "unit": "nM"}, {"measurement": "Log Ki", "setting": "[2]", "result": -7.79}]}, {"smiles": "O=C1Nc2cccc3c2C1(CCN1CCN(c2ccccc2)CC1)CCC3", "note": "(stereo not given)", "values": [{"measurement": "Ki", "setting": "[1]", "result": 102, "unit": "nM"}, {"measurement": "Log Ki", "setting": "[2]", "result": -8.27}]}, {"smiles": "COc1ccccc1N1CCN(CCCCC23CCCc4cccc(c42)NC3=O)CC1", "note": "(stereo not given)", "values": [{"measurement": "Ki", "setting": "[1]", "result": 5.13, "unit": "nM"}, {"measurement": "Log Ki", "setting": "[2]", "result": -6.95}]}, {"smiles": "O=C1Nc2cccc3c2C1(CCCCN1CC=C(c2ccccc2)CC1)CCC3", "note": "(stereo not given)", "values": [{"measurement": "Ki", "setting": "[1]", "result": 2.14, "unit": "nM"}, {"measurement": "Log Ki", "setting": "[2]", "result": -7.01}, {"measurement": "Ki", "setting": "[3]", "result": "> 1000", "unit": "nM"}, {"measurement": "Ki", "setting": "D(2) dopamine receptor", "result": 105, "unit": "nM"}, {"measurement": "Ki", "setting": "[4]", "result": 525, "unit": "nM"}, {"measurement": "Ki", "setting": "[5]", "result": 170, "unit": "nM"}]}, {"smiles": "O=C1Nc2cccc3c2C1(CCCCN1CCN(c2ccccn2)CC1)CCC3", "note": "(stereo not given)", "values": [{"measurement": "Ki", "setting": "[1]", "result": 1.86, "unit": "nM"}, {"measurement": "Log Ki", "setting": "[2]", "result": -7.27}]}, {"smiles": "N#Cc1ccccc1N1CCN(CCCCC23CCCc4cccc(c42)NC3=O)CC1", "note": "(stereo not given)", "values": [{"measurement": "Ki", "setting": "[1]", "result": 3.8, "unit": "nM"}, {"measurement": "Log Ki", "setting": "[2]", "result": -6.98}]}, {"smiles": "O=C1Nc2cccc3c2C1(CCCCN1CCN(c2ccccc2)CC1)CCC3", "note": "(stereo not given)", "values": [{"measurement": "Ki", "setting": "[1]", "result": 3.31, "unit": "nM"}, {"measurement": "Log Ki", "setting": "[2]", "result": -7.37}]}]}
